The T/C is the result in the treated group divided by that in the control group, in per cent. The term IC50 denotes the concentration needed to halve the response being measured.

The values below come from ChEMBL document CHEMBL4028811, “Discovery of 2-substituted 1H-benzo[d]immidazole-4-carboxamide derivatives as novel poly(ADP-ribose)polymerase-1 inhibitors with in vivo anti-tumor activity” (Eur J Med Chem, 2017).

For one series, the species on record is Homo sapiens. The series can be described thus: Selectivity ratio of IC50 for recombinant human PARP2 to IC50 for recombinant human PARP1. Put shortly: (§1)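 Human recombinant PARP2 (and PARP1) expressed and purified, inhibition measured by ELISA, with AZD2281 as positive control. IC50 from concentration–response fitting.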
Series [1] concerns MX1. The series can be described thus: Anti-tumor activity against human MX1 cells xenografted in BALB/c mouse assessed as tumor growth inhibition at 50 mg/kg, po administered once daily via gavage for 10 days measured after 11 days relative to control. Format: functional. Put shortly:
(§2)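 Female athymic BALB/c nude mice, 8–10 weeks old, implanted s.c. with 1×10^6 MX-1 cells in 0.1 mL PBS. Day 6: grouped at 6/group, tumors 100–300 mm³. Oral gavage once daily. TMZ 50 mg/kg/day for 5 days; single-agent test compound 50 mg/kg/day for 10 days; combinations both orally for 5 days. Body weight and tumor volume measured twice weekly; euthanized day 11.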

Series [2] addresses T1, Poly [ADP-ribose] polymerase 1 (Homo sapiens, UniProt P09874). The series can be described thus: Inhibition of recombinant human PARP1 expressed in Escherichia coli BL21(DE3) using histone as substrate measured after 1 hr in presence of biotinylated NAD+ by ELISA. (In an ELISA, binding on a coated surface is turned into a signal by an enzyme label.)
For series [3], the system named is MX1. Description: Anti-tumor activity against human MX1 cells xenografted in BALB/c mouse assessed as tumor growth inhibition at 50 mg/kg, po administered once daily via gavage for 5 days measured after 11 days in presence of temozolomide relative to temozolomide. The series is classed as functional. Put shortly: as §2
A general note: A xenograft is tissue or cells of one species grown in another, often human tumour cells in immunodeficient mice.

For series [4], the system named is Mus musculus. The series can be described thus: Toxicity in BALB/c mouse assessed as change in body weight at 25 mg/kg, po administered once daily via gavage for 5 days in presence of temozolomide measured twice every week up to 11 days (reference value: 5.32 g). As to conditions: in vivo. Format: organism-based. Put shortly: as §2
Series [5] deals with Mus musculus. Description: Toxicity in BALB/c mouse assessed as change in body weight at 50 mg/kg, po administered once daily via gavage for 5 days in presence of temozolomide measured twice every week up to 11 days (reference value: 5.32 g). The series is classed as organism-based. As to conditions: in vivo. Put shortly:
as §2

The subject of series [6] is MX1. Description: Anti-tumor activity against human MX1 cells xenografted in BALB/c mouse assessed as tumor weight at 25 mg/kg, po administered once daily via gavage for 5 days measured after 11 days in presence of temozolomide (reference value: 4.09 +/- 0.64 g). Format: functional. The essentials:
as §2

The subject of series [7] is MX1. The series can be described thus: Anti-tumor activity against human MX1 cells xenografted in BALB/c mouse assessed as tumor growth inhibition at 50 mg/kg, po administered once daily via gavage for 5 days measured after 11 days in presence of temozolomide relative to control. Format: functional. The essentials: as §2
In series [8] the test system is Mus musculus. Description: Toxicity in BALB/c mouse assessed as change in body weight at 50 mg/kg, po administered once daily via gavage for 10 days measured twice every week up to 11 days (reference value: 5.32 g). The series is classed as organism-based. As to conditions: in vivo. The essentials: as §2
The subject of series [9] is MX1. The series can be described thus: Anti-tumor activity against human MX1 cells xenografted in BALB/c mouse assessed as tumor weight at 50 mg/kg, po administered once daily via gavage for 10 days measured after 11 days (reference value: 4.09 +/- 0.64 g). Format: functional. Put shortly:
as §2

For series [10], the system named is MX1. Description: Anti-tumor activity against human MX1 cells xenografted in BALB/c mouse assessed as tumor growth inhibition at 25 mg/kg, po administered once daily via gavage for 5 days measured after 11 days in presence of temozolomide relative to control. Format: functional. Put shortly: as §2
Series [11] relates to MX1. Description: Anti-tumor activity against human MX1 cells xenografted in BALB/c mouse assessed as tumor weight at 50 mg/kg, po administered once daily via gavage for 5 days measured after 11 days in presence of temozolomide (reference value: 4.09 +/- 0.64 g). Format: functional. Put shortly:
as §2

The target in series [12] is T1, Poly [ADP-ribose] polymerase 1. The series can be described thus: Inhibition of PARP1 in human MX1 cells assessed as potentiation of temozolomide-induced cytotoxicity at 10 uM after 72 hrs by MTT assay relative to temozolomide alone. The series is classed as cell-based. Put shortly:
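MX-1 cells seeded at 2000/well and exposed for 72 h to TMZ (0–0.5 mmol/L) with or without PARP inhibitor fixed at 10 μmol/L. Survival read by MTT. PF50 = IC50 of TMZ alone / IC50 of TMZ + inhibitor.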
In general terms: Tetrazolium assays rely on reduction of a dye to a coloured formazan, in cell work by metabolically active cells.

Series [13] addresses Poly [ADP-ribose] polymerase 2 (Homo sapiens, UniProt Q9UGN5). Description: Inhibition of recombinant human PARP2 expressed in Escherichia coli BL21(DE3) using histone as substrate measured after 1 hr in presence of biotinylated NAD+ by ELISA. The essentials: as §1
Series [14] deals with MX1. The series can be described thus: Anti-tumor activity against human MX1 cells xenografted in BALB/c mouse assessed as tumor growth inhibition at 25 mg/kg, po administered once daily via gavage for 5 days measured after 11 days in presence of temozolomide relative to temozolomide. The series is classed as functional. Put shortly:
as §2

[15] abbreviates: Mus musculus, MX1, po, read-out: TGI.

T1 sequence (P09874 whole entry): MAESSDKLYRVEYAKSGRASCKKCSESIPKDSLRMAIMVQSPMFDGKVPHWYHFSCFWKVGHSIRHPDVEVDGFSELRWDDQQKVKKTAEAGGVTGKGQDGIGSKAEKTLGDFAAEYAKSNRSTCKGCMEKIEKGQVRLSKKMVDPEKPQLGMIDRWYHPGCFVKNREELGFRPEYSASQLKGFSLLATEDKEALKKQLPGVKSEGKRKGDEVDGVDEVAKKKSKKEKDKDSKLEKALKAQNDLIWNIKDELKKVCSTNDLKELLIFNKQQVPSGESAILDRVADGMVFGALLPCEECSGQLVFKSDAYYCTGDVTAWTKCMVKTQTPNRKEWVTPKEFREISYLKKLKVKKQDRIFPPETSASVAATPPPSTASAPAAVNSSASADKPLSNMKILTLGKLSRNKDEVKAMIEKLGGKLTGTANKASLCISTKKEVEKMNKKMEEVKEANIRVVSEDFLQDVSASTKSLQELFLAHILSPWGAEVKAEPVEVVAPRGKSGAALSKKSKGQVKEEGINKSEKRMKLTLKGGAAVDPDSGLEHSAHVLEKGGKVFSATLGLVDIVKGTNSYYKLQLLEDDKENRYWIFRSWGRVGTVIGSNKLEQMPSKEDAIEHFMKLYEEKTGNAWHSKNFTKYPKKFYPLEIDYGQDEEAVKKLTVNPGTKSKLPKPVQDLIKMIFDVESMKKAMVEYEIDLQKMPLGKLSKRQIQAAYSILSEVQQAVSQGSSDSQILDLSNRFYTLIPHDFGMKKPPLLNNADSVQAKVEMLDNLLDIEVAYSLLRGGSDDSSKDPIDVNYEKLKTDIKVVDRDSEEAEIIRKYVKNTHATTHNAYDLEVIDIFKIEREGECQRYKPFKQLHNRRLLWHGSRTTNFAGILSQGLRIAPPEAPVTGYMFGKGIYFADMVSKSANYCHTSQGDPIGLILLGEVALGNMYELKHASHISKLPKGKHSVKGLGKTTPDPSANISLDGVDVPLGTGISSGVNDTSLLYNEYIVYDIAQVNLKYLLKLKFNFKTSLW
Chain of Poly [ADP-ribose] polymerase 2 (Q9UGN5 whole entry): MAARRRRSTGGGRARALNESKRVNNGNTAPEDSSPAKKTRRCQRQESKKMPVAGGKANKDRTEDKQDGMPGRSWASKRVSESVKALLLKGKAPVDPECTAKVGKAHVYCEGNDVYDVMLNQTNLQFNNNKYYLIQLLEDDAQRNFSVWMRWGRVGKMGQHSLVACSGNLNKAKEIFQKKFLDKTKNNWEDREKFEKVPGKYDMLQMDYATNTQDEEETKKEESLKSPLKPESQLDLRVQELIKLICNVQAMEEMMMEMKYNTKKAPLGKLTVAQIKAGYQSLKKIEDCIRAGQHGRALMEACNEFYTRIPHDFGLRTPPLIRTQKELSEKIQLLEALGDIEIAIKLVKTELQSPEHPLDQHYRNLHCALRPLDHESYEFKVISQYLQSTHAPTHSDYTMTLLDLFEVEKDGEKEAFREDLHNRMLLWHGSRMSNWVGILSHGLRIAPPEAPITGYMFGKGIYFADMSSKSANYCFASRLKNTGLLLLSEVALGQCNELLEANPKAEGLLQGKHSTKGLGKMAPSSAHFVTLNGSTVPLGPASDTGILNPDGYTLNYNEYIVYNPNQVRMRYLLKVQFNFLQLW

On to `CC(C)(C)CN1CCC(NC(=O)c2nc3c(C(N)=O)cc(F)cc3[nH]2)CC1`, for which the Ratio IC50 in the series listed under Homo sapiens is below 10. The T/C was 91% in the series on MX1 [1]; 32% in the series on MX1 [3]; 12% in the series with MX1 [7]; 36% in the series with MX1 [10]; 94% in the series on MX1 [14]. In addition, the inhibition in vivo at 50 mg/kg in the series on MX1 [1] (setting [15]) turned out to be 9%; in the series on MX1 [3] (setting [15]), 68%; in the series on MX1 [7] (setting [15]) it was 88%. In addition, the half-maximal inhibitory concentration (IC50) was 17 nM in series [2] and 74 nM in series [13]. In addition, the Activity in the series with Mus musculus [4] was 0.23 g; with Mus musculus [5], -0.79 g; with MX1 [6], 1.47 g; with Mus musculus [8], 5 g; in the series on MX1 [9], 3.73 g; with MX1 [11] it was 0.5 g. Also, the inhibition in vivo at 25 mg/kg in the series with MX1 [10] (setting [15]) stood at 64%; with MX1 [14] (setting [15]) it was 6%. Further, the PF50 in [12] was found to be 7.1.
